Assay outcomes: PubChem, several laboratories
HNF4A DNA FP – change in binding of human HNF4A to DNA, primary screen, biochemical, fluorescence polarization, FITC-DNA | 1 h | activity change, % at 10 µM | hit rate 0.3% among 360,000 | AID 1224865, 2016; in the data active means activity change above about 30%, passing the limit was not always enough
Target sequence (P41235 whole entry, looked up): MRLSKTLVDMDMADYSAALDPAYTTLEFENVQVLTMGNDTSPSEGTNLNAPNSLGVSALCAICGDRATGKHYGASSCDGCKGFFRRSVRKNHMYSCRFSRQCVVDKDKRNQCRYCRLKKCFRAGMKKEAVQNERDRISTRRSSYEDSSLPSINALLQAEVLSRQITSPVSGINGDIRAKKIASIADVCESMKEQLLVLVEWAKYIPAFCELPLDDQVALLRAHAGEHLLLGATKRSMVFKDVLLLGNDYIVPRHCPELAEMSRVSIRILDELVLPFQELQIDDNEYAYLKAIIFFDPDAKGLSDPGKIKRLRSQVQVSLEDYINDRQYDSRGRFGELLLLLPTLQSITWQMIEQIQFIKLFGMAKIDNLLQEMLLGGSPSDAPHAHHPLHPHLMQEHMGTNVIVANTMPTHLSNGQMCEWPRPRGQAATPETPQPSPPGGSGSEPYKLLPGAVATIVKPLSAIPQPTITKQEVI
CSN inh – inhibitors of CSN-mediated cullin deneddylation, primary screen, biochemical, fluorescence polarization, uHTS. COP9 signalosome complex subunit 5 (Homo sapiens), Q92905. Purified CSN, SCF-Nedd8-OG deneddylation. inhibition, % at 12.5 µM. hit rate 0.38% among 360,000;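 active means pattern-corrected inhibition above about 35%, with an unprinted fluorescence ratio check between 0.5 and 1.5, limit read from the data, passing the limit was not always enough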;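 further: 0% = enzyme with substrate and 100% = substrate without enzyme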
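Detection – fluorescence polarization · System – HEK293T-derived human Csn5 enzyme · Controls – substrate-only high control, full reaction low control · Timing – 90 min, room temperature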
Rpn11 block – Rpn11 (PSMD14) deubiquitinase inhibitors, primary screen, biochemical, fluorescence polarization, uHTS; AID 588493, 2011; 26S proteasome non-ATPase regulatory subunit 14 (Homo sapiens), O00487; human 26S proteasome, Ub4-pepOG fluorescence polarization; 20S core pre-blocked with epoxomicin; hit rate 0.59% among 360,000; calls only at 20 µM;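 active means inhibition at 20 µM, scaled to each plate's controls, above about 33%, limit read from the data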
CRFR2-BP antag – antagonists of CRF-BP/CRF-R2 complex, primary screen, cell-based, HEK293, calcium dye fluorescence, uHTS | CRF-induced calcium fluorescence | inhibition, % at 11.8 µM | hit rate 0.59% among 350,000 | AID 588475, 2011;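 active means inhibition of the ligand-induced calcium signal above about 50% at the single tested concentration, limit read from the data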
CRFBP-R2 agonist – agonists of CRF-BP/CRF-R2 complex, primary screen, cell-based, HEK293, calcium dye fluorescence, uHTS | activation, % at 13.2 µM | hit rate 0.46% among 350,000 | calcium dye fluorescence (FLIPR); percent of saturating CRF peptide response | CRF-binding protein / CRF receptor 2 complex (human);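 active means activation of at least 50%, plus an integration ratio under a set limit after plate pattern correction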;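 further: plate controls were neutral control wells without compound for no effect and CRF at EC100 for full effect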
TPT1 inhibitor – Candida albicans TPT1 enzyme inhibitors, primary screen, biochemical, fluorescence polarization. tRNA 2'-phosphotransferase TPT1 (Candida albicans SC5314). recombinant caTPT1, FP RNA substrate dephosphorylation. inhibition, % at 5 µM. hit rate 0.81% among 300,000;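 active means inhibition above the mean of all tested compounds plus 3 SD, set per screening campaign, cut at about 24% in these data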;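 further: plate controls were DMSO alone for no effect and ferristatin control at 100 nM for full effect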
Starred values were filed as active, the others as inactive; i = inactive; nt = no result shown; + = active, no number. Rows were chosen to be rich in hits. Some 2.3% of all compounds tested hit in one or more screens of this group.

SMILES	HNF4A DNA FP	CSN inh	Rpn11 block	CRFR2-BP antag	CRFBP-R2 agonist	TPT1 inhibitor
COc1ccc(C2C(C#N)=C(C)NC3=C2C(=O)CC(C)(C)C3)cc1 (stereo not given)	1.4	102.5*	i	-8.5	2.5	-6.9
CC1Cc2nc(SCC(=O)Nc3ccc4c(c3)OCO4)n(Cc3ccccc3)c(=O)c2S1 (stereo not given)	-0.4	-2.9	i	22.2	1.9	-1.7
COc1ccc(CCN2C(=O)CC(Cc3ccccc3)C2=O)cc1OC (stereo not given)	0.0	4.3	i	79.5*	5.6	-7.3
C=CCNc1nc(NCc2ccc(N(C)C)cc2)c2sc(-c3ccccc3)cc2n1	0.4	48.8*	i	nt	nt	nt
N#Cc1c2ccc(O)cc2n2ccccc12	-17.2	-4.9	i	-70.8	72.5*	-17.6
COc1ccc(S(=O)(=O)N(C)CC(=O)NC2CCCCC2)cc1OC	5.5	-0.8	i	51.4*	-0.3	-3.0
Cc1ccc(C)c(SCC(=O)OCC(=O)Nc2ccc(S(=O)(=O)N3CCOCC3)cc2)c1	-1.5	2.8	i	-9.5	-1.7	-0.1
COc1ccc(CSCCc2n[nH]c(=S)n2-c2ccccc2)cc1	0.5	-0.1	i	17.8	-0.9	-4.0
COP(=O)(OC)C(Nc1ccc(C)cc1)c1ccc(Br)cc1 (stereo not given)	-0.2	0.1	i	9.2	-0.5	nt
NC(=O)CS(=O)(=O)c1nc2ccccc2n1Cc1ccccc1F	2.6	1.4	i	118.2*	2.2	-2.4
C=C1C(C(=O)Nc2ccccc2)C1C(=O)Nc1ccccc1 (stereo not given)	-0.4	-2.8	i	59.5*	0.2	-1.4
CC1(C)CC(NCCC(c2ccccc2)c2ccco2)CCO1 (stereo not given)	1.1	1.4	i	96.7*	-0.1	-2.4
COC(=O)/C=c1/s/c(=C(\C#N)C(=O)NCc2ccco2)n(-c2ccccc2)c1=O	2.0	3.3	i	77.9*	6.7	11.4
COc1ccc(S(=O)(=O)NNC(=O)c2csc(-n3nc(C)cc3C(F)(F)F)n2)cc1	-1.5	4.6	i	61.5*	-4.1	0.2
Cc1cccc(NC(=S)NC(=O)Cc2ccccc2)c1C	-0.9	4.5	i	-26.8	70.7*	nt
COc1ccc(-c2cc(C(=O)O)nc3ccc4ccccc4c23)cc1OC	-6.0	-4.9	i	58.0*	-1.1	1.7
COc1cccc(C2C(C#N)=C(C)NC3=C2C(=O)CC(C)(C)C3)c1 (stereo not given)	2.3	1.6	i	-2.6	-0.5	0.5
Cc1cc(O)cc(=O)n1CCc1ccccc1	1.7	0.7	i	6.6	-1.4	-4.9
Cc1cc(C)cc(NC(=O)CSc2nccn2Cc2ccco2)c1	2.7	-0.3	i	11.9	-2.6	-1.3
O=C(/C=C/c1ccccc1)Nc1scc(-c2ccccc2)c1C(=O)O	2.8	-7.4	i	15.6	0.0	nt
COc1cccc(C2C3CN(C)CC=C3C(C#N)=C(N)C2(C#N)C#N)c1OC (stereo not given)	-52.1	-14.1	i	-8.1	72.0*	-24.3
CC[C@@]1(O)C(=O)OCc2c1cc1n(c2=O)Cc2cc3c(CN(C)C)c(O)ccc3nc2-1	-136.4	-74.9	i	-241.7	231.3*	-88.5
Cc1cc(NS(=O)(=O)c2ccc(NC(=O)c3ccc([N+](=O)[O-])cc3)cc2)nc(C)n1	2.2	0.0	i	16.9	-2.8	nt
COc1cc(/C=C2\CCC(C3CCCC3)C2=O)ccc1OC(C)C (stereo not given)	-12.9	-5.4	i	7.9	0.2	1.3
CC(C)C[C@H]1CNC(=S)N1C[C@H]1CCCN1C[C@H](CC(C)C)N1C[C@H](Cc2ccccc2)N(CCc2ccccc2)C1=S	-0.8	110.1*	i	nt	nt	nt
CN(C)c1nc(SCC#N)nc(N2CCOCC2)n1	43.4*	-1.8	i	6.1	-0.9	-6.0
